The list is not random: actives were taken first. Their share in the collection is about 2.3%.
TRPC4 potent: allosterically enhances the mouse TRPC4 cation channel. Q9QUQ5. HEK293 TRPC4beta/mu-opioid, DAMGO EC20, Fluo-4 Ca2+ flux; hits give high values. B-score at 10 µM. 310,000 compounds, 0.42% hits;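 active = B-score of calcium response area above 5 SD of library B-scores, with initial fluorescence ratio within 5 SD of library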;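 note: B-score of integrated fluorescence ratio over time as area under calcium response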
Target sequence (Q9QUQ5 whole entry, looked up): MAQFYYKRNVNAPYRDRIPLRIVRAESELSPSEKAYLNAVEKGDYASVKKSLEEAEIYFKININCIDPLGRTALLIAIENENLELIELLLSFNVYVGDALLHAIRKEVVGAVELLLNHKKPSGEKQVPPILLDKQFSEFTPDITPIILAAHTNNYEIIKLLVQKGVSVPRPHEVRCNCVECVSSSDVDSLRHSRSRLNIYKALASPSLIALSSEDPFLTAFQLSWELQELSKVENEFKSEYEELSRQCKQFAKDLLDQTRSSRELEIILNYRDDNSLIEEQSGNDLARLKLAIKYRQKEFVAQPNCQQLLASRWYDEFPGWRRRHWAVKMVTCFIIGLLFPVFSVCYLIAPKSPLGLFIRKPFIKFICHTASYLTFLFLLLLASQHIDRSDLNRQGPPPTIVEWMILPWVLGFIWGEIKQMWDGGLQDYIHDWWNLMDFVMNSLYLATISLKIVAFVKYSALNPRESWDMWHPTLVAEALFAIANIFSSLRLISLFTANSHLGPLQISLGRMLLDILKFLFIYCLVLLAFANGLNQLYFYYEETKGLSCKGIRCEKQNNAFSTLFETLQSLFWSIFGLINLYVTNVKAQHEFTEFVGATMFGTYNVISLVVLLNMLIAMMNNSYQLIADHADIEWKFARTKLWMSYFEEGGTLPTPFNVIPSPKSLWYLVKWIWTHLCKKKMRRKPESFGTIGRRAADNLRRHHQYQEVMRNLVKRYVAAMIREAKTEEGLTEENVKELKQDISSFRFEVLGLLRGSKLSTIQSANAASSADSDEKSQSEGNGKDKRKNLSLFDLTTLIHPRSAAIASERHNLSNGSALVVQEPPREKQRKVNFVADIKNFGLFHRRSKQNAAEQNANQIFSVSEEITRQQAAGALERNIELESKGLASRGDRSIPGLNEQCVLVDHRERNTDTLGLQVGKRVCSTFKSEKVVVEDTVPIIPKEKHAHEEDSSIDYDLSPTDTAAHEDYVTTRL
TRPC4 agonist: activators of mouse TRPC4 channel | B-score at 10 µM | HEK293 TRPC4beta/mu-opioid, Fluo4 calcium fluorescence; hits give high values | 310,000 compounds, 0.49% hits | Q9QUQ5 | AID 2237;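 active = B-score above 5 SD of library B-scores, and initial fluorescence ratio not above library mean plus 5 SD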;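 note: positive B-score marks a calcium rise read as TRPC4 activation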
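Assay system: HEK293 cells stably co-expressing mouse TRPC4beta and mu-opioid receptor / Timing: Fluo4 dye loading 45 min at room temperature, 110 s recording / Signal: Fluo4 calcium-sensitive dye fluorescence, kinetic, 1 Hz baseline / Read-out: integrated baseline-normalised fluorescence ratio, converted to per-well B score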
TRPC6 inhibitor: blocks the mouse TRPC6 cation channel; Q61143; HEK293-TRPC6, membrane potential dye, ACh-evoked depolarization; hits give low values; B-score at 10 µM; 310,000 compounds, 1.1% hits;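 active = B-score under library mean minus 3 SD, initial fluorescence not abnormally high, positive integrated signal ratio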;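 note: B-score derived from integrated fluorescence ratio over the kinetic read; more negative B-score means stronger inhibition of depolarization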
TRPC4 inh: TRPC4 (mouse) channel inhibition. HEK293 TRPC4beta/mu-opioid, DAMGO-evoked Fluo4 calcium flux; hits give low values. B-score at 10 µM. 300,000 compounds, 0.39% hits. AID 2247;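 active = B-score over 3 SD under the library average, no early fluorescence shift, positive overall ratio signal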
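material = TRPC4beta/mu-opioid receptor HEK293 cell line | probe or stimulus = sequential submaximal and maximal DAMGO stimulation | compound dosing = one concentration per compound | measured by = Fluo4 Ca2+ flux fluorescence | evaluation = integrated fluorescence ratio relative to baseline, converted to per-well B score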
TRPC6 act: activates the mouse TRPC6 cation channel | Q61143 | HEK293-TRPC6 membrane potential dye fluorescence; hits give high values | B-score at 10 µM | 310,000 compounds, 0.13% hits;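 active = B-score of the integrated fluorescence ratio above library mean plus 3 SD, and starting fluorescence ratio within library mean plus 5 SD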;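 note: higher score means more depolarization so channel activation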
* marks the source's active call; other numbers are inactive results; i = inactive.

SMILES	TRPC4 potent	TRPC4 agonist	TRPC6 inhibitor	TRPC4 inh	TRPC6 act
Cc1ccc(CN(C(=O)c2cc(=O)c3cc(Cl)c(C)cc3o2)C2CCS(=O)(=O)C2)cc1 (stereo unspecified)	19*	i	i	i	i
Cc1ccc(NC(=O)CN(C)C(=O)CNC(=O)c2sc3ccccc3c2Cl)cc1	149*	i	i	i	i
Cc1ccc(-n2cc(CNCCc3cscn3)c(-c3ccc(F)cc3)n2)cc1	i	130*	i	i	i
N=c1c(C(=O)NCCc2ccccc2)cc2c(=O)n3ccccc3nc2n1Cc1ccco1	i	i	i	i	i
CC(C)Cc1nnc(NC(=O)CCC(=O)N2CC(C)CC(C)C2)s1 (stereo unspecified)	i	i	i	i	i
CCOC(=O)NC(CC(=O)O)c1ccc(OC)c(OC)c1 (stereo unspecified)	i	i	i	i	i
S=C(NC1CCCC1)N1CCN(c2ncccn2)CC1	i	i	i	i	i
Cc1scc(C(=O)NNC(=O)CCC(=O)O)c1C	i	i	i	i	i
CCCN(CC(=O)Nc1ccccc1Br)CC(=O)Nc1ccc(F)c(F)c1F	12*	i	i	i	i
COc1ccc(-n2c(O)c(/C=N/NS(=O)(=O)c3ccc(C)c([N+](=O)[O-])c3)c3ccccc3c2=O)cc1OC	i	56*	i	i	i
O=C(Nc1ccccc1)C1=C[C@H](c2csc3ccccc23)C[C@H](OCc2ccc(CO)cc2)O1	14*	i	i	i	i
CC(C)OCCCNS(=O)(=O)c1ccc2c(c1)oc(=O)n2C	i	i	i	i	i
CC(=O)OC(c1nc2ccccc2c(=O)n1C1CC2(OC1=O)c1ccccc1N1C(=O)C(C)(C)N(O)C12)C(C)C (stereo unspecified)	i	83*	i	i	i
COc1cccc(CC2(CO)CCN(Cc3cnc(N4CCOCC4)s3)CC2)c1	i	i	i	i	i
Cc1ccc(O)c(NC(=S)NC(=O)Cc2ccc(Cl)cc2)c1	12*	i	i	i	i
COC(=O)[C@@]12CCCN1[C@H](c1ccc(-c3ccccc3)cc1)[C@H]1C(=O)N(C)C(=O)[C@H]12	i	i	i	i	i
C#CCOCCOCCOCCNc1nc(N2CCOCC2)nc(N2CCN(C(=O)[C@H](CCCCN)n3cc([C@@H](N)CC(C)C)nn3)CC2)n1	i	i	i	i	i
COc1ccc([N+](=O)[O-])cc1NCc1ccco1	i	i	i	-6*	i
OC(CNCC1CCCO1)Cn1c2ccc(Cl)cc2c2cc(Cl)ccc21 (stereo unspecified)	i	i	i	i	i
Cc1nn(Cc2noc(C(=O)NCCc3ccccn3)n2)c(C)c1Br	i	82*	i	i	i
CCN(CC)CCn1c(=N)n(CC(O)COc2ccccc2)c2ccccc21 (stereo unspecified)	i	i	i	-6*	i
CCN(CC)C(=O)/C(NC(=O)c1ccccc1)=C(/Sc1ncccn1)c1ccccc1	i	i	i	i	i
Cc1ccc(NC(=O)c2cccs2)cc1	i	77*	i	-6*	i
Cc1ccccc1C(=O)NNC(=O)Cc1ccccc1	i	i	i	i	i
COc1ccc(C2C(O)C(c3c[nH]c4ccccc34)=NN2C(=O)CCl)cc1 (stereo unspecified)	21*	i	i	i	i
SMILES	TRPC4 potent	TRPC4 agonist	TRPC6 inhibitor	TRPC4 inh	TRPC6 act
CCc1ccc(NC(=S)N(CCCN2CCN(C)CC2)Cc2cccs2)cc1	10*	i	i	i	i
COc1ccc(C2CC2/C(=N/O)c2ccccc2)cc1 (stereo unspecified)	i	i	i	-8*	i
CCCCCCCCS(=O)c1sc2nc3c(cc2c1N)CCCC3 (stereo unspecified)	i	i	i	i	i
CCc1ccccc1NC(=S)N(CCCN(C)C)Cc1cc2cc3c(cc2[nH]c1=O)OCO3	i	i	i	-8*	i
CCCCCCCn1ccc(=N)cc1	i	i	i	i	i
CCOP(=O)(OCC)c1nc(-c2cccc3ccccc23)oc1NCc1ccccc1	i	i	i	i	i
N#Cc1c(NC(=O)c2cc(C3CC3)on2)sc2c1CCC2	i	i	i	i	i
O=C(NC1CCCC1)c1cc2ccccc2o1	20*	i	i	i	i
Cc1ccc2oc(C(=O)NCC(c3ccco3)N(C)C)c(C)c2c1 (stereo unspecified)	i	i	i	-6*	i
Cc1ccc2oc(C(=O)N(Cc3ccccc3)C3CCS(=O)(=O)C3)c(C)c2c1 (stereo unspecified)	i	43*	i	i	i
O=C(CN1CCN(Cc2ccccc2Cl)CC1)N=Nc1c(O)[nH]c2ccccc12	i	i	i	-6*	i
CCOC(=O)CN1N=C(/C=C/c2ccc(C(C)C)cc2)CCC1=O	11*	i	i	i	i
COC(=O)CSc1nc(C2CC2)cc(C(F)(F)F)c1C#N	i	i	i	i	i
Clc1cc(Cl)cc(C2=NC(Cc3ccccc3)CO2)c1 (stereo unspecified)	i	132*	i	i	i
COc1ccc(N2CCN(C3CCCN(Cc4ccc(F)c(F)c4)C3)CC2)cc1 (stereo unspecified)	i	i	i	i	i
O=C1Nc2cc(C(=O)N3CCc4ccccc4C3)ccc2S/C1=C\c1ccccc1	i	i	i	i	i
Cc1ccc(C)c(NC(=S)N(C)CCc2ccccn2)c1	i	74*	i	i	i
Cc1nc(N2CCN(c3ccccn3)CC2)c2c(C)c(C(=O)N3CCN(c4ccc(F)cc4)CC3)sc2n1	i	i	i	-10*	i
CC1C(=O)N2CCCc3cc(S(=O)(=O)N(C)CCC#N)cc1c32 (stereo unspecified)	i	i	i	i	i
Cc1cccc(OCC(=O)N(C)CCc2ccccn2)c1	i	54*	i	i	i
COc1ccc(N/C(C)=C2/C(=O)C(=O)N(CCO)C2c2ccc(Br)cc2)cc1 (stereo unspecified)	43*	123*	i	i	i
COc1ccc(/C=C2\SC(=S)N(CC3CCCO3)C2=O)cc1 (stereo unspecified)	i	i	i	i	i
CCCCC(=O)Nc1cc(N(C)C)nc2ccccc12	i	i	i	i	i
Cc1ccc([N+](=O)[O-])cc1NC(=O)CSc1nncn1-c1ccccn1	i	i	i	i	i
CCN(CC)S(=O)(=O)c1cc(C(=O)Nc2ccccc2C(=O)O)ccc1OC	i	i	i	i	i
CC1(C)CC(=O)C2=C(C1)OC1OC(=O)CC21C (stereo unspecified)	i	i	i	i	i

Screening data (PubChem)
